Where two headings read alike, the source gives them in different places.
Columns and labels:
thrombin bound to TM = settings: cited from earlier work
[1] = tested on: thrombin–antithrombin (TAT) complex; experiment: Tissue factor-induced hypercoagulability in rats: plasma TAT levels; assay type: in vivo; settings: rat; for effect on TF-induced increase in TAT levels: 0.3 mg kg^−1 i.v., 10 minutes after TF 8 mg kg^−1
platelet count = experiment: Tissue factor-induced hypercoagulability in rats: platelet count; assay type: in vivo; settings: rat
[2] = tested on: prothrombin fragment 1+2 generation in protein C-deficient human plasma; experiment: Prothrombin fragment 1+2; assay type: biochemical; settings: presence of TM
Method in brief: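 Protein C-deficient human plasma was spiked with test compound (increasing concentrations) or vehicle plus rhs-TM (final 10 nmol L−1), then defibrinated with PefablocFG (final 6 mg mL−1). The CAT-type TF/phospholipid trigger was used, started with Fluo-buffer (HEPES, CaCl2, 5% DMSO, no substrate) and stopped after 12 min with PPACK (final 10 μmol L−1). Samples went into EDTA (final 100 mmol L−1) at 4 °C and were stored at −20 °C. F1+2 was measured by ELISA.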

[3] = tested on: tissue factor-induced thrombin generation in normal human platelet-poor plasma; experiment: Thrombin generation assay; assay type: biochemical; settings: for IC50: normal human PPP; for maximal increase in Cmax over baseline / maximal increase in ETP over baseline: absence of rhs-TM, lower concentration range, not significant; for Cmax increase vs. control / ETP increase vs. control: presence of rhs-TM 10 nmol L^−1
Method in brief: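 Citrated blood (3.12%, 1/10 vol) came from unmedicated healthy donors; PPP was prepared at 1000× g for 20 min at room temperature. Individual-donor PPP was spiked with increasing test compound concentrations (3–948 or 3–1090 nmol L−1) or vehicle, with or without rhs-TM (final 10 nmol L−1). TF was 1.67 pmol L−1 and phospholipid 1.33 μmol L−1 (final). After 5 min at 37 °C, FluCa was added. Calibrated thrombogram gave Cmax and ETP; n = 8–12.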

prothrombin time = experiment: Prothrombin time; assay type: in vivo; settings: rat; for PT prolongation: 15 minutes after drug, 10 minutes after TF
Method in brief: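 Rats (male Wistar, 227–273 g) were fasted overnight and anaesthetised with i.p. pentobarbital-Na (80–100 mg kg−1). Test compound in PEG:H2O:glycerol (996:100:60 g), 0.001–0.3 mg kg−1, or vehicle (1 mL kg−1) was given i.v. After 5 min, TF (8 mg kg−1) or vehicle (sham) was given as a slow i.v. bolus. Citrated aortic blood was taken 10 min later. PT on PPP by ball coagulometer, expressed as fold over baseline; n = 10.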

[4] = tested on: prothrombin fragment 1+2 generation in normal human platelet-poor plasma; experiment: Prothrombin fragment 1+2; assay type: biochemical; settings: for IC50: read-out: F1+2 generation IC50, normal human PPP; for F1+2 increase: same concentration range as by the CAT method (melagatran 119–474, dabigatran 136–545 nmol L^−1)
plasma fibrinogen = experiment: Tissue factor-induced hypercoagulability in rats: fibrinogen levels; assay type: in vivo; settings: rat
[5] = tested on: thrombin generation in protein C-deficient human plasma; experiment: Thrombin generation assay; assay type: biochemical; settings: absence or presence of rhs-TM
Method in brief: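 Lyophilised protein C-deficient human plasma was spiked with increasing test compound concentrations or vehicle, with or without rhs-TM (final 10 nmol L−1). Thrombin generation was triggered with TF 1.67 pmol L−1 and phospholipid 1.33 μmol L−1 (final), incubated 5 min at 37 °C, and started with FluCa (HEPES, CaCl2, fluorogenic substrate). Fluorescence was calibrated per sample; Cmax and ETP were derived; n = 3.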

[6] = tested on: mortality of treated animals; settings: TF-induced hypercoagulation; cited from earlier work
[7] = tested on: activated partial thromboplastin time; experiment: Activated partial thromboplastin time; assay type: in vivo; settings: rat, 15 minutes after drug, 10 minutes after TF
Method in brief: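 Male Wistar rats (227–273 g) were fasted overnight and anaesthetised with i.p. pentobarbital-Na (80–100 mg kg−1). Test compound in 0.9% NaCl (0.001–0.3 mg kg−1) or vehicle (1 mL kg−1) was given i.v., then 5 min later recombinant TF (8 mg kg−1) or vehicle (sham) was given as a slow i.v. bolus. Citrated aortic blood was drawn 10 min after TF. APTT was measured on PPP by ball coagulometer, as fold over baseline; n = 10.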

[8] = Plasma concentrations of rivaroxaban and melagatran in rats; assay type: in vivo; settings: rat, 15 minutes after drug, 10 minutes after TF
[9] = whole dose range tested (0.001–0.3 mg kg^−1 i.v.)
[10] = read-out: Cmax IC50, peak thrombin generation, +TM (rhs-TM 10 nmol L^−1)
[11] = read-out: Cmax IC50, peak thrombin generation, −TM (absence of rhs-TM)
[12] = read-out: ETP IC50, endogenous thrombin potential, +TM (rhs-TM 10 nmol L^−1)
[13] = read-out: ETP IC50, endogenous thrombin potential, −TM (absence of rhs-TM)
[14] = presence of rhs-TM 10 nmol L^−1
[15] = melagatran at 119–474 nmol L^−1

| Compound | increase in the affinity of the thrombin inhibitor for the thrombin bound to TM (thrombin bound to TM) | effect on TF-induced increase in TAT levels [1] | generation of F1+2 [2] | IC50 [3, 10] [nM] | IC50 [3, 11] [nM] | IC50 [3, 12] [nM] | IC50 [3, 13] [nM] | IC50 ([4]; absence of rhs-TM) [nM] | increase in ETP or Cmax [5] | maximal increase in Cmax over baseline [3] [%] | maximal increase in ETP over baseline [3] [%] | F1+2 increase [4, 14] | further results |
| --- | --- | --- | --- | --- | --- | --- | --- | --- | --- | --- | --- | --- | --- |
| N=C(N)NCCCNC(=O)[C@@H]1CCCCN1C(=O)[C@@H](CC1CCCCC1)NCC(=O)O [inogatran] | twofold increase |  |  |  |  |  |  |  |  |  |  |  |  |
| O=C(NC[C@H]1CN(c2ccc(N3CCOCC3=O)cc2)C(=O)O1)c1ccc(Cl)s1 [Rivaroxaban] |  | complete inhibition | concentration-dependently inhibited | 44 ± 6 | 66 ± 5 | 57 ± 8 | 697 ± 106 | 12 ± 7 |  |  |  |  | platelet count (platelet count; [9]): not affected; PT prolongation (prothrombin time; 0.001 mg kg^−1 i.v.): 1.00 ± 0.04 x-fold over baseline; PT prolongation (prothrombin time; 0.003 mg kg^−1 i.v.): 1.02 ± 0.02 x-fold over baseline; PT prolongation (prothrombin time; 0.01 mg kg^−1 i.v.): 0.96 ± 0.02 x-fold over baseline; PT prolongation (prothrombin time; 0.03 mg kg^−1 i.v.): 1.03 ± 0.02 x-fold over baseline; PT prolongation (prothrombin time; 0.1 mg kg^−1 i.v.): 1.26 ± 0.06 x-fold over baseline; PT prolongation (prothrombin time; 0.3 mg kg^−1 i.v.): 1.92 ± 0.05 x-fold over baseline; prolongation of PT over the dose range (prothrombin time; dose range 0.001–0.3 mg kg^−1 i.v.): 1.0–1.9 fold over baseline; IC50 [4, 14]: 14 ± 7 nM; fibrinogen concentration (plasma fibrinogen; [9]): not affected |
| [H]/N=C(/N)c1ccc(NCc2nc3cc(C(=O)N(CCC(=O)O)c4ccccn4)ccc3n2C)cc1 [Dabigatran] |  |  | concentration-dependently inhibited | > 1090 | 976 ± 71 | > 1090 | 722 ± 44 | 387 ± 63 | No increase | 11 | 5 | 1.6–1.9 fold | Cmax increase vs. control ([3]; dabigatran at 68–545 nmol L^−1): 2.0–3.3 fold; ETP increase vs. control ([3]; dabigatran at 136–545 nmol L^−1): 2.2–2.6 fold |
| CCOC(=O)CN[C@@H](C(=O)N1CC[C@H]1C(=O)NCc1ccc(/C(N)=N\O)cc1)C1CCCCC1 [ximelagatran] |  |  |  |  |  |  |  |  |  |  |  |  | mortality rate, dose-dependent [6]: up to 67%; mortality rate, time-dependent [6]: ≤ 88% |
| N=C(N)c1ccc(CNC(=O)[C@@H]2CCN2C(=O)[C@H](NCC(=O)O)C2CCCCC2)cc1 [Melagatran] | twofold increase | reduced | concentration-dependently inhibited | > 950 | 940 ± 79 | > 950 | 732 ± 43 | 368 ± 40 | No increase | 8 | 6 | 1.8–2.0 fold | TAT increase vs. TF control ([1]; 0.01 mg kg^−1 i.v., P < 0.01): 1.6 fold; platelet count (platelet count; 0.01 mg kg^−1 i.v., TF control 644 × 10^3 μL^−1): 559000 µL⁻¹; Cmax increase vs. control [3, 15]: 2.2–2.7 fold; ETP increase vs. control [3, 15]: 1.9–2.2 fold; APTT prolongation ([7]; 0.001 mg kg^−1 i.v.): 1.26 ± 0.05 x-fold over baseline; APTT prolongation ([7]; 0.003 mg kg^−1 i.v.): 1.34 ± 0.05 x-fold over baseline; APTT prolongation ([7]; 0.01 mg kg^−1 i.v.): 1.68 ± 0.03 x-fold over baseline; APTT prolongation ([7]; 0.03 mg kg^−1 i.v.): 2.17 ± 0.23 x-fold over baseline; APTT prolongation ([7]; 0.1 mg kg^−1 i.v.): 2.08 ± 0.18 x-fold over baseline; APTT prolongation ([7]; 0.3 mg kg^−1 i.v.): 3.11 ± 0.27 x-fold over baseline; fibrinogen levels (plasma fibrinogen; 0.03 mg kg^−1 i.v., TF control 2.34 ± 0.08 g L^−1, P < 0.001): 1.41 ± 0.20 g/L; Plasma concentration ([8]; 0.01 mg kg^−1 i.v.): 19.2 ± 0.9 ng/mL; Plasma concentration ([8]; 0.3 mg kg^−1 i.v.): 524.7 ± 26.1 ng/mL |

From publication PMC4285304 (Journal of Thrombosis and Haemostasis, 2014)
